Experimental data from ChEMBL document CHEMBL4390698, “Targeted delivery of atorvastatin via asialoglycoprotein receptor (ASGPR)” (Bioorg Med Chem, 2019).
Active and inactive are the calls of the source. The calls are words filed in the database; no cut-off is given here.

Assays:
[1] = biological target: T1, 3-hydroxy-3-methylglutaryl-coenzyme A reductase (Homo sapiens) (UniProt P04035); experiment: Inhibition of HMG CoA reductase (unknown origin) in pH 4.5 PBS in presence of NADPH incubated for 10 mins
T1 sequence (whole entry): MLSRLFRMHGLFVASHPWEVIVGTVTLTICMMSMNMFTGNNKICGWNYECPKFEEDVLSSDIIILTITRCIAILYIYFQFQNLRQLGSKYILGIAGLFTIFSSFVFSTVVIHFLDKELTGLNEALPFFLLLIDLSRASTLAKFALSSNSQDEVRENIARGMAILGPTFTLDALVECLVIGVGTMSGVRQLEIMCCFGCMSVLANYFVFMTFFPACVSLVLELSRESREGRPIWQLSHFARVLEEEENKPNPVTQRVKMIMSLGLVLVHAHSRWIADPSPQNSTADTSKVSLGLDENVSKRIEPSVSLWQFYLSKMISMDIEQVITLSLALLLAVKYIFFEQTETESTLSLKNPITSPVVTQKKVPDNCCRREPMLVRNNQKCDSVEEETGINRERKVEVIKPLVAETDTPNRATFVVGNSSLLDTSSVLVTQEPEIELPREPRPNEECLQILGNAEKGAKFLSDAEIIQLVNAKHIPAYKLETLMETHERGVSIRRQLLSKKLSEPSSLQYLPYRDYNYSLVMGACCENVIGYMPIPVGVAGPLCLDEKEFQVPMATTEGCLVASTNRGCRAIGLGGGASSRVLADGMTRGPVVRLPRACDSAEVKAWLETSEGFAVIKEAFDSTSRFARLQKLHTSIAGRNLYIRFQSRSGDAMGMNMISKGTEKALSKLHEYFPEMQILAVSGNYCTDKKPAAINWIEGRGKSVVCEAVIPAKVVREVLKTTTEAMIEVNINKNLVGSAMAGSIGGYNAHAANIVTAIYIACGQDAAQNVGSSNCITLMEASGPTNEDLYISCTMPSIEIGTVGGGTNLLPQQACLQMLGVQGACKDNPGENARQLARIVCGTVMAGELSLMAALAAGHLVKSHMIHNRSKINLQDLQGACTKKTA
Method in brief: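 Commercial HMG-CoA reductase kit, run on conjugates first hydrolysed as in the esterase procedure (pH 7.40 esterase, or pH 4.50 then pH 7.40 esterase). Absorbance at 340 nm was read kinetically for 10 min. Activity was computed from ΔA340/min (sample minus blank) using NADPH ε 6.22 mM⁻¹cm⁻¹ ×2, 0.6 mg/mL enzyme, 12×10^-3 mL enzyme, 0.2 mL total volume and 0.55 cm path.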

[2] = biological target: T1, 3-hydroxy-3-methylglutaryl-coenzyme A reductase (Homo sapiens); experiment: Inhibition of HMG CoA reductase in human Hep3G cells assessed as increase in LDL receptor expression at 25 uM incubated for 48 hrs by immunofluorescence method; format: cell-based; conditions: in the assay text read “Hep3B” for “Hep3G”
Method in brief: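 Hep3B cells seeded 2×10^5 cells/cm2 and treated 24 h later at 25 μM final (from 10 mM stocks) for 48 h. Harvested cells were stained with anti-LDL receptor primary (1/100, 30 min RT), then goat anti-mouse IgG (1/2000, 30 min RT, dark), and analysed by flow cytometry. Triplicate; two-tailed t test.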

[3] = Drug uptake in human Hep3B cells assessed as ASGPR-mediated cellular uptake at 90 uM incubated for 3 hrs by UV spectrum and mass spectroscopic method relative to atorvastatin; format: ADME, cell-based
Method in brief: (§1)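 Hep3B cells in EMEM/10% FBS, 37 °C, 5% CO2, seeded 1×10^4 cells/cm2. After 24 h, compound was added from 18 mM stocks to a final 90 μM, with or without 90 mM GalNac co-added, for 3 h. Cells were rinsed, trypsinised and pelleted, then extracted with methanol/DCM. Supernatant was read by UV and mass spectra, and amounts were taken from standard curves.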

[4] = Drug metabolism assessed as esterase (unknown origin)-mediated atorvastatin release in pH 7.4 PBS buffer incubated for 3 to 24 hrs by mass spectrometry; format: ADME; conditions: human
Method in brief: (§2)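 Porcine liver esterase hydrolysis; DMSO stocks 3.5 mM. pH 7.40 route: stock diluted into PBS pH 7.40 containing 0.5 mg/mL esterase, 37 °C, sampled at 0 h, 3 h and 24 h. pH 4.50 route: PBS pH 4.50 at 37 °C for 24 h, pH raised to 7.40 with NaOH, PBS pH 7.40 containing 1.0 mg/mL esterase added, 37 °C one day. Reactions quenched with DCM; DCM layer analysed by mass spectrometry.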

[5] = biological target: T1, 3-hydroxy-3-methylglutaryl-coenzyme A reductase (Homo sapiens); experiment: Inhibition of HMG CoA reductase (unknown origin) using hydrolyzed product of compound in presence of NADPH incubated for 24 hrs in pH 4.5 PBS followed by incubation in pH 7.4 for 24 hrs in presence of esterase
[6] = Drug uptake in human Hep3B cells assessed as ASGPR-mediated cellular uptake at 90 uM incubated for 3 hrs in presence of 90 mM GalNac by UV spectrum and mass spectroscopic method relative to atorvastatin; format: ADME, cell-based; method in brief: as §1
[7] = Drug metabolism assessed as esterase (unknown origin)-mediated atorvastatin release in pH 4.5 PBS buffer incubated for 3 to 24 hrs by mass spectrometry; format: ADME; conditions: human; method in brief: as §2

| inhibition [1] | inhibition [2] | fold change (FC) [3] | Drug metabolism [4] | inhibition [5] | Drug uptake [6] | Drug metabolism [7] | Structure (SMILES) |
| --- | --- | --- | --- | --- | --- | --- | --- |
| Active | Active | – | – | – | – | – | CC(C)c1c(C(=O)Nc2ccccc2)c(-c2ccccc2)c(-c2ccc(F)cc2)n1CC[C@@H](O)C[C@@H](O)CC(=O)O |
| inactive | Active | 1.4 | Metabolite_Detected | inactive | Not Active | – | CC(=O)N[C@H]1[C@H](OCCn2cc(COC(=O)C[C@H](O)C[C@H](O)CCn3c(-c4ccc(F)cc4)c(-c4ccccc4)c(C(=O)Nc4ccccc4)c3C(C)C)nn2)O[C@H](CO)[C@H](O)[C@@H]1O |
| inactive | Active | 5.1 | Metabolite_Notdetected | inactive | Not Active | Metabolite_Detected | CC(=O)N[C@H]1[C@H](OCCn2cc(COC(=O)C[C@H]3C[C@@H](CCn4c(-c5ccc(F)cc5)c(-c5ccccc5)c(C(=O)Nc5ccccc5)c4C(C)C)OC(C)(C)O3)nn2)O[C@H](CO)[C@H](O)[C@@H]1O |
